TRPC4 agonist – activators of mouse TRPC4 channel; Q9QUQ5; HEK293 TRPC4beta/mu-opioid, Fluo4 calcium fluorescence; active compounds read high; B-score at 10 µM; actives 0.49% (n = 310,000);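 active = B-score above 5 SD of library B-scores, and initial fluorescence ratio not above library mean plus 5 SD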;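 also: positive B-score marks a calcium rise read as TRPC4 activation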
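system = HEK293 cells stably co-expressing mouse TRPC4beta and mu-opioid receptor | schedule = Fluo4 dye loading 45 min at room temperature, 110 s recording | measure = B-scored integrated calcium fluorescence ratio | signal = Fluo4 calcium-sensitive dye fluorescence, kinetic, 1 Hz baseline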
TRPC4 PAM – TRPC4 (mouse) allosteric potentiation; Q9QUQ5; HEK293 TRPC4beta/mu-opioid, DAMGO EC20, Fluo-4 Ca2+ flux; active compounds read high; B-score at 10 µM; actives 0.42% (n = 310,000); AID 2227;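 active = B-score of calcium response area above 5 SD of library B-scores, with initial fluorescence ratio within 5 SD of library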;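 also: B-score of integrated fluorescence ratio over time as area under calcium response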
TRPC4 inh – TRPC4 (mouse) channel inhibition; B-score at 10 µM; HEK293 TRPC4beta/mu-opioid, DAMGO-evoked Fluo4 calcium flux; active compounds read low; Q9QUQ5; actives 0.39% (n = 300,000);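 active = B-score over 3 SD under the library average, no early fluorescence shift, positive overall ratio signal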
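Signal: kinetic Fluo4 fluorescence imaging of calcium influx. Material: stable TRPC4beta/mu-opioid receptor HEK293 cells. Probe or stimulus: DAMGO in two steps, submaximal then maximal.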
TRPC6 inhibitor – inhibitors of mouse TRPC6 channel; Q61143; HEK293-TRPC6, membrane potential dye, ACh-evoked depolarization; active compounds read low; B-score at 10 µM; actives 1.1% (n = 310,000); AID 2553;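 active = B-score under library mean minus 3 SD, initial fluorescence not abnormally high, positive integrated signal ratio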;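 also: B-score derived from integrated fluorescence ratio over the kinetic read; more negative B-score means stronger inhibition of depolarization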
TRPC6 activator – mouse TRPC6 channel activation; actives 0.13% (n = 310,000); AID 2550; Q61143; B-score at 10 µM; HEK293-TRPC6 membrane potential dye fluorescence; active compounds read high;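 active = B-score of the integrated fluorescence ratio above library mean plus 3 SD, and starting fluorescence ratio within library mean plus 5 SD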;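 also: higher score means more depolarization so channel activation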
An asterisk follows results filed as active; i = inactive. Only some compounds are listed: those with a hit (about 2.3% of all), similar ones and a draw of the others.

SMILES	TRPC4 agonist	TRPC4 PAM	TRPC4 inh	TRPC6 inhibitor	TRPC6 activator
c1coc(CNc2ncnc3sc4c(c23)CCCCC4)c1	i	i	i	i	i
Nc1nc(Nc2cccc(C(F)(F)F)c2)nc(C(F)(F)F)n1	i	i	i	-6.1*	i
CNC(=S)N(CCc1c(C)[nH]c2ccc(Cl)cc12)Cc1cccnc1	i	i	i	i	i
NC(=O)c1ccccc1NC(=O)CSc1cn[nH]n1	i	i	i	i	i
O=C(N/N=C/c1ccccn1)NC12CC3CC(CC(C3)C1)C2	i	i	i	i	i
CCCCc1c(C)[nH]c2nc3ccccc3n2c1=O	i	i	i	i	i
COc1ccc(CN2CCN(Cc3ccc(C(F)(F)F)cc3)CC2)c(OC)c1	i	i	-6*	i	i
CC(=O)c1cccc(OCCCOc2cccc3cccnc23)c1	i	i	i	i	i
Cc1ccc(-c2cc(C(=O)Nc3nccs3)c3ccccc3n2)c(C)c1	i	i	i	i	i
CCCCN1Cc2c(nc3cc(-c4ccco4)[nH]n3c2=O)C1=O	i	i	i	i	i
CCN(CC)CCn1c2ccccc2c2n[nH]c(=S)nc21	63*	i	i	i	i
COc1ccc(C2CC(=O)c3cnc(N4CCc5ccccc54)nc3C2)cc1OC (stereo not given)	i	i	i	i	i
Cc1ncc(CN2CCN(CCc3ccccc3)C(CCO)C2)s1 (stereo not given)	i	i	i	i	i
CCOC(=O)C1(CCOc2ccccc2)CCN(Cc2cccc(OC)c2OC)CC1	74*	i	i	i	i
CN1CCc2c(sc3c2C(=O)NC(c2cccs2)N3)C1 (stereo not given)	i	i	i	i	i
O=C(NCc1ccccc1)C1CCCN(S(=O)(=O)c2cccc3nonc23)C1 (stereo not given)	i	i	i	i	i
CC(C)(CNC(=O)Cc1ccc(Br)cc1)N1CCOCC1	i	i	i	i	i
Cc1ccc(S(=O)(=O)N2CCC(N3CCN(C)CC3)CC2)cc1Cl	i	35*	i	i	i
N#Cc1c2n(c(=S)n(-c3ccc(OC(F)F)cc3)c1=O)CCCCC2	i	13*	i	i	i
CC(Sc1nc2sc3c(c2c(=O)n1-c1ccccc1)CCCC3)C(=O)O (stereo not given)	i	17*	i	i	i
COc1ccc(NC(C#N)c2ccccc2OCc2ccccc2)cc1 (stereo not given)	i	10*	i	i	i
Cc1ccc2nc(N(CCN(C)C)C(=O)c3cc(Cl)sc3Cl)sc2c1	i	i	i	i	i
N#CC1CC(c2ccccc2)=NN1c1ccccc1[N+](=O)[O-] (stereo not given)	i	i	i	i	i
O=[N+]([O-])c1ccc(C2(O)CN(c3ccccc3)C3=[N+]2CCS3)cc1 (stereo not given)	87*	i	-7*	i	i
O=C(Nc1ccccc1)c1nsnc1C(=O)Nc1ccccc1	i	i	i	i	i
SMILES	TRPC4 agonist	TRPC4 PAM	TRPC4 inh	TRPC6 inhibitor	TRPC6 activator
CCn1nc(C)cc1C(=O)NC1CCCc2c1cnn2-c1cc(F)cc(F)c1 (stereo not given)	i	i	i	i	i
CCCN1C=CC(=CC=C(C#N)C#N)C=C1	i	i	i	i	i
Cc1c(CCOC(=O)c2cccc([N+](=O)[O-])c2)sc[n+]1CC(=O)c1ccccc1	i	i	-6*	i	i
CC(=O)Nc1ccc(S(=O)(=O)N2CCN(c3cc(C(F)(F)F)ccn3)CC2)cc1	i	i	i	i	i
O=C(NC1CCCN(Cc2ccc(Cl)cc2)C1)C1CCC1 (stereo not given)	136*	i	i	i	i
O=C(COc1ccc(F)cc1Br)N1CCN(S(=O)(=O)/C=C/c2ccccc2)CC1	i	12*	i	i	i
CC(C)(C)c1csc(NC(=O)Cc2cccs2)n1	i	69*	i	i	i
COc1ccc(C2=NN(C(=O)c3ccccc3)C(c3ccc(OC)c(OC)c3)C2)c(O)c1 (stereo not given)	i	i	-7*	i	i
COc1ccc(NS(=O)(=O)c2ccc(C)c(C(=O)NCC(c3ccco3)N3CCCCC3)c2)cc1 (stereo not given)	i	i	i	i	i
CC(NS(=O)(=O)OCC(Cl)(Cl)Cl)c1ccc(Br)cc1 (stereo not given)	i	15*	i	i	i
CCOC(=O)C1=C(C)N(C)C(=S)NC1c1ccccc1 (stereo not given)	i	i	i	i	i
CCN(CC)CCNC(=O)c1cn(CC)c2ccc(S(=O)(=O)N3CCOCC3)cc2c1=O	i	i	i	i	i
Cc1nn(Cc2ccccc2Cl)c(C)c1C(=O)NC1=NCCS1	i	i	i	i	i
NNC(=O)c1[nH]c2ccc([N+](=O)[O-])cc2c1-c1ccccc1	i	i	-6*	i	i
Clc1ccc(OCCCc2nc(-c3ccncc3)no2)c(Cl)c1	i	i	-9*	i	i
CN(C)S(=O)(=O)c1cccc(C(=O)Nc2cc3c(cc2C(=O)O)OCCCO3)c1	i	i	i	i	i
CCCCN(C)CCCNC(=O)c1ccc2c(c1)NC(=O)C(N1CCOCC1)S2 (stereo not given)	i	12*	i	i	i
CCCn1c(N2CCN(C(=O)/C=C/C(=O)O)CC2)nc2ccccc21	57*	i	i	i	i
O=C(NC1CCS(=O)(=O)C1)c1cnccn1 (stereo not given)	i	i	i	i	i
COC(=O)C1CN(C(=O)COc2ccc(C)c(C)c2)c2ccccc2O1 (stereo not given)	i	i	i	i	i
COCCn1c(SCC(=O)Nc2ccc(S(=O)(=O)N3CCOCC3)cc2)nc2ccccc21	i	31*	i	i	i
COCCNC(=O)/C(C#N)=C/c1ccccc1Br	i	13*	i	i	i
Cc1ccccc1Nc1nc(N)nc(COC(=O)CCNS(=O)(=O)c2ccccc2)n1	i	i	i	i	i

Compound activity from PubChem.
